Source: ChEMBL document CHEMBL4257580, “Tanshinone-IIA-Based Analogues of Imidazole Alkaloid Act as Potent Inhibitors To Block Breast Cancer Invasion and Metastasis in Vivo” (J Med Chem, 2018)
The source made the active and inactive calls. No cut-off for these calls is given here.

Key:
MDA-MB-231 [1] = assay: Induction of apoptosis in human MDA-MB-231 cells assessed as up-regulation cleaved caspase3 expression at 5 to 15 uM after 72 hrs by Western blot analysis; assay type: functional, cell-based
Procedure, shortened: (§1)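 Cells treated with 0, 5, 10 or 15 μM for 72 h. Lysates quantified by BCA, equal protein resolved on 10% tricine SDS-PAGE and transferred to nitrocellulose. Membranes blocked in 5% milk/TBST, then primary antibodies 1:1000 overnight at 4 °C and HRP secondary 1:2000 for 1 h at room temperature. Three independent experiments.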

MDA-MB-231 [2] = assay: Antiangiogenesis activity in human MDA-MB-231 cells xenografted in fil1:EGFP transgenic zebrafish sub-intestinal vessels assessed as slowing of the sprout of angiogenesis at 5 uM measured every 24 hrs by fluorescence microscopy; assay type: functional, cell-based
Procedure, shortened: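 Tg(fli1:EGFP) embryos at 48 hpf injected with 10–50 nL of DiI-labelled cells (~10^7 cells/mL in serum-free DMEM) into the perivitelline space near the subintestinal vessels. Ten embryos per well kept in 2 mL aquaculture water with 0 or 5 μM for 96 h. Imaged every 24 h by fluorescence microscopy; tumour area and trunk/tail fluorescence quantified, n=10/group, three experiments.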

MDA-MB-231 [3] = assay: Antimigratory activity in human MDA-MB-231 cells at 3 uM up to 72 hrs by wound healing assay relative to control; assay type: functional
Procedure, shortened: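 Scratch assay: 1×10^5 cells/well grown to more than 80% confluence and wounded with a pipette tip. Cells then incubated with 0, 3 or 6 μM in serum-free DMEM for 72 h. The same field was imaged repeatedly over 3 days. Migration rate is wound filling, averaged over 10 fields; three independent experiments, mean ± SD.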

MDA-MB-231 [4] = assay: Cell cycle arrest in human MDA-MB-231 cells assessed as accumulation at G2 phase at 5 uM after 72 hrs by propidium iodide staining based flow cytometry (reference value: 8%); assay type: functional
Danio rerio [5] = organism: Danio rerio; assay: Ecotoxicity in fil1:EGFP transgenic zebrafish embryo up to 50 uM after 96 hrs by microscopic analysis; assay type: organism-based; conditions: in vivo
MDA-MB-231 [6] = assay: Cell cycle arrest in human MDA-MB-231 cells assessed as accumulation at G2 phase at 10 uM after 72 hrs by propidium iodide staining based flow cytometry (reference value: 8%); assay type: functional
MDA-MB-231 [7] = assay: Antimetastasis activity in human MDA-MB-231 cells assessed reduction in number of paxillins at 5 to 10 uM after 24 hrs by immunofluorescence based assay
MDA-MB-231 [8] = assay: Induction of apoptosis in human MDA-MB-231 cells assessed as late apoptotic cells at 15 uM after 72 hrs by annexin-V/propidium iodide double staining based flow cytometry (reference value: 0.12%); assay type: functional
HeLa = assay: Antiproliferative activity against human HeLa cells after 72 hrs by MTT assay; assay type: functional, cell-based
Procedure, shortened: (§2)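 A549, HeLa, HepG2 and normal liver L02 cells kept in DMEM with 10% FBS at 37 °C under 5% CO2. Plated at 5×10^3 cells/well for 24 h, then treated with graded concentrations for 72 h. Viability measured by MTT reduction (5 h), formazan dissolved in DMSO and read at 570 nm. Three repeats.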

MDA-MB-231 [9] = assay: Antimetastasis activity in human MDA-MB-231 cells assessed reduction in stress fibers by measuring F-actin protein expression at 5 to 10 uM after 24 hrs by immunofluorescence based assay
MDA-MB-231 [10] = assay: Induction of apoptosis in human MDA-MB-231 cells assessed as early apoptotic cells at 5 uM after 72 hrs by annexin-V/propidium iodide double staining based flow cytometry (reference value: 0.02%); assay type: functional
MDA-MB-231 [11] = assay: Antiinvasive activity against human MDA-MB-231 cells assessed as reduction in number of black holes at 3 uM after 24 hrs by FITC-gelatin based confocal microscopy; assay type: functional, cell-based
Procedure, shortened: (§3)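 Coverslips coated with poly-L-lysine, fixed with glutaraldehyde, overlaid with 0.2% FITC-gelatin in PBS/2% sucrose and quenched with sodium borohydride. Cells (2×10^5/well) plated with 0, 3 or 6 μM at 37 °C for 24 h. Gelatin degradation, seen as nonfluorescent dark holes, imaged by laser confocal microscopy; F-actin counterstained with rhodamine-phalloidin.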

MDA-MB-231 [12] = assay: Cell cycle arrest in human MDA-MB-231 cells assessed as accumulation at S phase at 10 uM after 72 hrs by propidium iodide staining based flow cytometry (reference value: 42.60%); assay type: functional
MDA-MB-231 [13] = assay: Antimetastasis activity in human MDA-MB-231 cells assessed upregulation of GSKbeta protein expression at 5 to 15 uM after 72 hrs by Western blot analysis; assay type: functional, cell-based; procedure, shortened: as §1
MDA-MB-231 [14] = assay: Induction of apoptosis in human MDA-MB-231 cells assessed as late apoptotic cells at 10 uM after 72 hrs by annexin-V/propidium iodide double staining based flow cytometry (reference value: 0.12%); assay type: functional
Danio rerio [15] = assay: Toxicity in […] 24 hpf fil1:EGFP transgenic zebrafish embryo assessed as inhibition of normal angiogenesis at 2 to 4 uM after 48 hrs by fluorescence microscopy; assay type: organism-based; conditions: in vivo
Procedure, shortened: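 Non-xenografted Tg(fli1:EGFP) embryos dechorionated at 24 hpf and incubated with 0, 2 or 4 μM for 48 h, with PTK787 as positive control. Subintestinal vessel formation imaged at 72 hpf by fluorescence microscopy. n=10/group, three independent experiments.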

MDA-MB-231 [16] = assay: Cell cycle arrest in human MDA-MB-231 cells assessed as accumulation at S phase at 15 uM after 72 hrs by propidium iodide staining based flow cytometry (reference value: 42.60%); assay type: functional
MDA-MB-231 [17] = assay: Antiinvasive activity against human MDA-MB-231 cells assessed as reduction in number of black holes at 6 uM after 24 hrs by FITC-gelatin based confocal microscopy; assay type: functional, cell-based; procedure, shortened: as §3
HepG2 = assay: Antiproliferative activity against human HepG2 cells after 72 hrs by MTT assay; assay type: functional, cell-based; conditions: HepG2, 72 h; procedure, shortened: as §2

IC50 (HeLa): 39.8 µM | IC50 (HepG2): 21.2 µM
SMILES: Cc1coc2c3ccc4c(c3c3[nH]c(-c5ccc(O)cc5)nc3c12)CCCC4(C)C
Activity (MDA-MB-231 [1]): Active | Activity (MDA-MB-231 [2]): Active | Activity (MDA-MB-231 [3]): <50% | Activity (MDA-MB-231 [4]): 11.21% | Activity (Danio rerio [5]): Non-Toxic | Activity (MDA-MB-231 [6]): 13.01% | Activity (MDA-MB-231 [7]): Active | Activity (MDA-MB-231 [8]): 2.73% | Activity (MDA-MB-231 [9]): Active | Activity (MDA-MB-231 [10]): 2.22% | Activity (MDA-MB-231 [11]): Active | Activity (MDA-MB-231 [12]): 51.5% | Activity (MDA-MB-231 [13]): Active | Activity (MDA-MB-231 [14]): 0.35% | Activity (Danio rerio [15]): Non-Toxic | Activity (MDA-MB-231 [16]): 54.51% | Activity (MDA-MB-231 [17]): Active
